Experimental data as given in ChEMBL document CHEMBL4002610, “Design, synthesis and biological activity evaluation of novel 2,6-difluorobenzamide derivatives through FtsZ inhibition” (2017).
In brackets after ≈: the same amount, converted by molar mass.

Assays:
Streptococcus pyogenes = assay: Antibacterial activity against penicillin-susceptible Streptococcus pyogenes after 24 hrs by broth microdilution method; assay type: functional
Procedure, shortened: (§1)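 MIC by standard broth microdilution per NCCLS guidance. Strain panel: B. subtilis ATCC9372 and S. aureus ATCC25923 as standard susceptible strains, S. aureus ATCC29213 as […], S. pyogenes PS as penicillin-susceptible, S. pneumoniae ATCC49619 as standard susceptible, alongside Gram-negative strains.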

Staphylococcus aureus [1] = assay: Antibacterial activity against Staphylococcus aureus ATCC 25923 after 24 hrs by broth microdilution method; assay type: functional; conditions: ATCC 25923, 24 h; procedure, shortened: as §1
Bacillus subtilis [2] = assay: Antibacterial activity against Bacillus subtilis ATCC 9372 after 24 hrs by broth microdilution method; assay type: functional; conditions: ATCC 9372, 24 h; procedure, shortened: as §1
Escherichia coli = assay: Antibacterial activity against Escherichia coli ATCC 25922 after 24 hrs by broth microdilution method; assay type: functional; conditions: ATCC 25922, 24 h; procedure, shortened: as §1
[3] = molecular target: T1, Cell division protein FtsZ (Staphylococcus aureus) (UniProt P0A031); assay: Inhibition of FtsZ in Staphylococcus aureus ATCC 25923 assessed as decrease in cell division by measuring lowest compound concentration at which bacterial ballooning is observed after 5 hrs by phase-contrast light microscopy
T1 sequence (whole entry): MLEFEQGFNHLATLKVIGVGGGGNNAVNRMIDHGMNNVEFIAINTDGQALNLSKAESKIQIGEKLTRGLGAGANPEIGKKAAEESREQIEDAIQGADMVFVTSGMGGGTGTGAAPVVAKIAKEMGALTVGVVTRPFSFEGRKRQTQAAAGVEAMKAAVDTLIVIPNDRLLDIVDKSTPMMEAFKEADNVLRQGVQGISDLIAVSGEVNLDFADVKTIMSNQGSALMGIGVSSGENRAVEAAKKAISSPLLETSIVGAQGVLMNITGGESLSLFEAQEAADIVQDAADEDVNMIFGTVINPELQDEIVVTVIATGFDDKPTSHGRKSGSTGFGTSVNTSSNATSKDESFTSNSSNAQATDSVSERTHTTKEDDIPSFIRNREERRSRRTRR
Procedure, shortened: (§2)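 Cell division inhibition scored by cell morphology under phase-contrast light microscopy. B. subtilis ATCC9372, E. coli ATCC25922 and S. aureus ATCC25923 were exposed to compound. The lowest concentration giving filamentation (B. subtilis, E. coli) or ballooning (S. aureus) was recorded as the cell division inhibitory concentration.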

Bacillus subtilis [4] = assay: Inhibition of FtsZ in Bacillus subtilis ATCC 9372 assessed as decrease in cell division by measuring lowest compound concentration at which bacterial filamentation is observed after 5 hrs by phase-contrast light microscopy; procedure, shortened: as §2
Streptococcus pneumoniae = assay: Antibacterial activity against Streptococcus pneumoniae ATCC 49619 after 24 hrs by broth microdilution method; assay type: functional; conditions: ATCC 49619, 24 h; procedure, shortened: as §1
Staphylococcus aureus [5] = assay: Antibacterial activity against penicillin-resistant Staphylococcus aureus clinical isolate after 24 hrs by broth microdilution method; assay type: functional
[6] = test system: Escherichia coli ATCC 25922; assay: Inhibition of FtsZ in Escherichia coli ATCC 25922 assessed as decrease in cell division by measuring lowest compound concentration at which bacterial filamentation is observed after 5 hrs by phase-contrast light microscopy; procedure, shortened: as §2
Pseudomonas aeruginosa = assay: Antibacterial activity against Pseudomonas aeruginosa ATCC 27853 after 24 hrs by broth microdilution method; assay type: functional; conditions: ATCC 27853, 24 h; procedure, shortened: as §1
Staphylococcus aureus [7] = assay: Antibacterial activity against Staphylococcus aureus ATCC 29213 after 24 hrs by broth microdilution method; assay type: functional; conditions: ATCC 29213, 24 h; procedure, shortened: as §1

| SMILES | MIC (Streptococcus pyogenes) [µg/mL] | MIC (Staphylococcus aureus [1]) [µg/mL] | MIC (Bacillus subtilis [2]) [µg/mL] | MIC (Escherichia coli) [µg/mL] | INH [3] [µg/mL] | INH (Bacillus subtilis [4]) [µg/mL] | MIC (Streptococcus pneumoniae) [µg/mL] | MIC (Staphylococcus aureus [5]) [µg/mL] | INH [6] [µg/mL] | MIC (Pseudomonas aeruginosa) [µg/mL] | MIC (Staphylococcus aureus [7]) [µg/mL] |
| --- | --- | --- | --- | --- | --- | --- | --- | --- | --- | --- | --- |
| NC(=O)c1c(F)ccc(OCCn2cnc3cc([N+](=O)[O-])ccc32)c1F | 512 (≈ 1410 µM) | 256 (≈ 707 µM) | 64 (≈ 177 µM) | 256 (≈ 707 µM) | 256 | 32 | 256 (≈ 707 µM) | 1020 (≈ 2830 µM) | 128 | 512 (≈ 1410 µM) | 512 (≈ 1410 µM) |
| NC(=O)c1c(F)ccc(OCCCCBr)c1F | 128 (≈ 415 µM) | 4 (≈ 13 µM) | 4 (≈ 13 µM) | 128 (≈ 415 µM) | 4 | 1 | > 128 | 8 (≈ 26 µM) | 64 | 128 (≈ 415 µM) | 32 (≈ 104 µM) |
| NC(=O)c1c(F)ccc(O)c1F | > 4100 | 1020 (≈ 5920 µM) | 1020 (≈ 5920 µM) | 512 (≈ 2960 µM) | 2050 | 1020 | 4100 (≈ 23700 µM) | 1020 (≈ 5920 µM) | 512 | 512 (≈ 2960 µM) | 512 (≈ 2960 µM) |
| CCOC(=O)COc1ccc(F)c(C(N)=O)c1F | > 128 | 128 (≈ 494 µM) | 64 (≈ 247 µM) | 128 (≈ 494 µM) | 64 | 32 | 128 (≈ 494 µM) | 256 (≈ 988 µM) | 64 | 128 (≈ 494 µM) | 256 (≈ 988 µM) |
| NC(=O)c1c(F)ccc(OCCCCl)c1F | 128 (≈ 513 µM) | 16 (≈ 64.1 µM) | 32 (≈ 128 µM) | 128 (≈ 513 µM) | 32 | 16 | > 128 | 32 (≈ 128 µM) | 64 | 128 (≈ 513 µM) | 32 (≈ 128 µM) |
| NC(=O)c1c(F)ccc(OCCCCCCCl)c1F | > 128 | 2 (≈ 6.86 µM) | 0.5 (≈ 1.71 µM) | 256 (≈ 878 µM) | 0.5 | 0.25 | 128 (≈ 439 µM) | 8 (≈ 27.4 µM) | 128 | 256 (≈ 878 µM) | 16 (≈ 54.8 µM) |
| CC(C)Oc1ccc(F)c(C(N)=O)c1F | > 128 | 256 (≈ 1190 µM) | 256 (≈ 1190 µM) | 256 (≈ 1190 µM) | 128 | 128 | 128 (≈ 595 µM) | 256 (≈ 1190 µM) | 64 | 128 (≈ 595 µM) | 256 (≈ 1190 µM) |
| COc1cc(/C=C/C(=O)CC(=O)/C=C/c2ccc(O)c(OC)c2)ccc1O [CURCUMIN] | > 4100 | 2050 (≈ 5560 µM) | 32 (≈ 86.9 µM) | 512 (≈ 1390 µM) | 1020 | 16 | > 4100 | 4100 (≈ 11100 µM) | 256 | 4100 (≈ 11100 µM) | 4100 (≈ 11100 µM) |
| NC(=O)c1c(F)ccc(OC2CCCCC2)c1F | > 128 | 128 (≈ 501 µM) | 64 (≈ 251 µM) | 128 (≈ 501 µM) | 128 | 64 | 128 (≈ 501 µM) | 256 (≈ 1000 µM) | 64 | 128 (≈ 501 µM) | 256 (≈ 1000 µM) |
| NC(=O)c1c(F)ccc(OC2CCCC2)c1F | > 128 | 256 (≈ 1060 µM) | 512 (≈ 2120 µM) | 128 (≈ 531 µM) | 256 | 256 | 128 (≈ 531 µM) | 512 (≈ 2120 µM) | 64 | 128 (≈ 531 µM) | 256 (≈ 1060 µM) |
| CC(C)CCOc1ccc(F)c(C(N)=O)c1F | > 128 | 64 (≈ 263 µM) | 8 (≈ 32.9 µM) | 128 (≈ 526 µM) | 4 | 4 | 128 (≈ 526 µM) | 16 (≈ 65.8 µM) | 64 | 128 (≈ 526 µM) | 16 (≈ 65.8 µM) |
| CCC(C)Oc1ccc(F)c(C(N)=O)c1F (stereo not drawn) | > 128 | 64 (≈ 279 µM) | 128 (≈ 558 µM) | 128 (≈ 558 µM) | 32 | 128 | 128 (≈ 558 µM) | 128 (≈ 558 µM) | 64 | 128 (≈ 558 µM) | 128 (≈ 558 µM) |
| NC(=O)c1c(F)ccc(OCc2nc3cc([N+](=O)[O-])ccc3[nH]2)c1F | 1020 (≈ 2940 µM) | 512 (≈ 1470 µM) | 64 (≈ 184 µM) | 512 (≈ 1470 µM) | 128 | 64 | 256 (≈ 735 µM) | 512 (≈ 1470 µM) | 128 | 256 (≈ 735 µM) | 256 (≈ 735 µM) |
